Measured values as given in article PMC6679720 (Pharmacological research, 2019).
Read-outs that look alike come from different tables or passages of the source.

How the values were obtained:
[1] = cited from earlier work
[2] = cited from earlier work; remark: listed apart in the source
Plasma Oxt = format: in vivo, mice; conditions: for half-life: male, mouse; for time of return of plasma Oxt concentration to baseline / half-life / AUCG / AUCI / Cmax: plasma; for AUCG / AUCI / Cmax: nasal 12 μg, ELISA, mean ± s.e.m.
Method in brief: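 Male Oxt KO and wildtype C57BL/6J mice received Oxt (12 µg total) nasally (2 × 6 μl saline pipetted bilaterally on the rhinarium) or i.p. (0.1 ml saline). Blood was drawn through a jugular catheter every 30 min for 2 h and double-centrifuged (6000 rpm, 15 min, 4°C). Plasma plus an equal volume of 0.1% TFA was extracted on C18 Sep-Pak columns and assayed by Oxt ELISA. Cmax, T1/2, AUCG (pg*30 min/sample) and AUCI were calculated.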

[3] = format: in vivo, mice; conditions: for Cmax in amygdala ECF adjusted for recovery rate: adjusted for recovery rate (4.58%)
Method in brief: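 Male Oxt KO and wildtype C57BL/6J mice, housed singly. The day before, mice were anaesthetised with tribromoethanol and fitted with a jugular catheter and two linear microdialysis probes (18 kDa cut-off) in amygdala and hippocampus. Oxt (12 µg total) was given nasally (2 × 6 μl saline on the rhinarium) or i.p. in 0.1 ml saline. Dialysates were taken every 30 min for 2 h, vacuum-dried without heat, stored at -80°C, and measured unextracted by RIA.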

[4] = mice and rats, nonhuman primates, humans
[5] = wildtype C57BL/6J male mice, N = 8

CC[C@H](C)[C@@H]1NC(=O)[C@H](Cc2ccc(O)cc2)NC(=O)[C@@H](N)CSSC[C@@H](C(=O)N2CCC[C@H]2C(=O)N[C@@H](CC(C)C)C(=O)NCC(N)=O)NC(=O)[C@H](CC(N)=O)NC(=O)[C@H](CCC(N)=O)NC1=O [Oxt, oxytocin]
persistence of the rise of plasma Oxt after nasal application ([1]; earlier studies): 75 to 90 min
time of peak of plasma Oxt after nasal application ([1]; earlier studies): 15 to 30 min
time of peak of Oxt in circulation after nasal application [1, 4]: 15 to 30 min
time of return of Oxt in circulation to baseline after nasal application [1, 4]: 75 to 90 min
time of rise in CSF Oxt after nasal application ([1]; ref 22, 23, 28): 15 to 30 min
time of rise in CSF Oxt after nasal application ([1]; ref 24): 75 min
time of rise in CSF Oxt after nasal application ([1]; ref 26): 60 min
share of the total Oxt that reaches the CNS ([2]; intravenous injection): 2×10^−6
share of the total Oxt that reaches the CNS ([2]; nasal administration): 5×10^−6
time of return of plasma Oxt concentration to baseline (Plasma Oxt; Oxt KO mice, intraperitoneal injection): exceeding 120 minutes
time of return of plasma Oxt concentration to baseline (Plasma Oxt; Oxt KO mice, nasal administration): 90 to 120 min
half-life (Plasma Oxt; C57BL/6J (wildtype), inhaled or intranasal, 12 ug): 25.8 ± 6 min
half-life (Plasma Oxt; C57BL/6J, ip, 12 μg): 32 ± 9.1 min
half-life (Plasma Oxt; Oxt KO, ip, 12 μg): 34.5 ± 8.9 min
AUCG (Plasma Oxt; Oxt KO male mice, N = 7): 7920 ± 1280b pg*30 min/sample
AUCI (Plasma Oxt; Oxt KO male mice, N = 7): 6120± 1280 pg*30 min/sample
Cmax (Plasma Oxt; Oxt KO male mice, N = 7): 131 ± 29 pg/sample
AUCG (Plasma Oxt; [5]): 23,600 ± 4880a pg*30 min/sample
AUCI (Plasma Oxt; [5]): 17,300 ± 5260 pg*30 min/sample
Cmax (Plasma Oxt; [5]): 398± 101 pg/sample
time for which Oxt was detected in circulation (Plasma Oxt; nasal, Oxt KO mice, spiking in the first 30 minutes): 90 min
time of return of Oxt concentration to baseline ([3]; Oxt KO mice, amygdala, intraperitoneal injection): 60 to 90 min
time at which Cmax of Oxt occurred ([3]; after nasal administration, current study, 30-min sampling): 30 to 60 min
Cmax in amygdala ECF adjusted for recovery rate ([3]; intraperitoneal injection, wildtype mice, amygdala): 0.91 ± 0.27 ng/mL
Cmax in amygdala ECF adjusted for recovery rate ([3]; nasal administration, wildtype mice, amygdala): 4.16 ± 1.00 ng/mL
time of peak concentration in brain ECF and plasma ([3]; nasal and intraperitoneal administration, wildtype mice): 30 to 60 min
time for which Oxt remained detectable in amygdala and hippocampus ([3]; nasal, Oxt KO mice): 90 min
